Each structure is given as a SMILES string. Activity calls are given as the source filed them. The calls are words filed in the database; no cut-off is given here.

The target in test [1] is T1, Prostaglandin E2 receptor EP4 subtype (Homo sapiens, UniProt P35408). In words: Antagonist activity against EP4 in human whole blood assessed as reversal of PGE2-mediated suppression of LPS-induced TNF-alpha production preincubated for 30 mins followed by LPS stimulation measured after 20 to 24 hrs by enzyme immunoassay. In kind it is tissue-based. The procedure, abridged: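 Pooled blood from donors free of NSAIDs or celecoxib for 48 h and of glucocorticoids for 2 weeks. Blood pretreated 30 min at 37 °C, 5% CO2 with compound in DMSO (7-point curve, triplicate). LPS […] ± 10 nM PGE2 (final) added, then incubated 20–24 h. Plasma TNFα read at A450-A650. IC50 from sigmoidal nonlinear fit; geometric mean of independent runs.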
T1 sequence (P35408 whole entry): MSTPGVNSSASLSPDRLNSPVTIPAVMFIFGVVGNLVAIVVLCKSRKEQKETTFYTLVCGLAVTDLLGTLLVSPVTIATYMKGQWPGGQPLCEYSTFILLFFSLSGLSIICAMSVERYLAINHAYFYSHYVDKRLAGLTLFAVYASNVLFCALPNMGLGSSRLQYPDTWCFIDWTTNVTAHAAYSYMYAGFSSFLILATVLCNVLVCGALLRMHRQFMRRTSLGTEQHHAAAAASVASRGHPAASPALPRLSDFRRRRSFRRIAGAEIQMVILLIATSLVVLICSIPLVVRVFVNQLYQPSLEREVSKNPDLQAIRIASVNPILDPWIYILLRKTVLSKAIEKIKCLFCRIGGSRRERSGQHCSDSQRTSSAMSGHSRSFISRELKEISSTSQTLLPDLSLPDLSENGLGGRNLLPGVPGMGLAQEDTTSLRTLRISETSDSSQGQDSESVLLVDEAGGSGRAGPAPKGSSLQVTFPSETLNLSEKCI

The target of test [2] is T1, Prostaglandin E2 receptor EP4 subtype. In words: Antagonist activity against human EP4 expressed in HEK293 cells assessed as inhibition of PGE2-stimulated production of cAMP incubated for 20 mins by HTRF assay. In kind it is functional, cell-based. (Time-resolved FRET reads energy transfer from a long-lived donor to a nearby acceptor.)
The subject of test [3] is Rattus norvegicus. Nature of the test: Antiinflammatory activity in rat adjuvant induced arthritis model assessed as suppression of Mycobacterium tuberculosis H37 RA induced paw swelling at 10 mg/kg measured from day 11 to 15 relative to vehicle control. In kind it is functional, organism-based. The procedure, abridged:
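Rat adjuvant-induced arthritis: paw widths measured, then 0.25 mg adjuvant (Mycobacterium tuberculosis H37 RA) in 100 µl mineral oil given intradermally at tail base (day 0). On day 11, width of both paws was re-measured as percent change from day 0, and rats were randomized on this and body weight before dosing. Rats were euthanized day 15 without further dosing and paw width measured.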

For test [4], the system named is Rattus norvegicus. In words: Antiinflammatory activity in rat MIA model assessed as inhibition of differential weight bearing at 5 mg/kg, po measured 30 mins post dose by incapacitance test. In kind it is functional, organism-based. An outline of the steps: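 MIA 0.3 mg in 50 µL saline injected into right knee and saline into left knee of rats on day 0. Day 12: randomized, single oral dose in 10% acacia in water plus 0.05% antifoam at 0.3–10 mg/kg, with diclofenac 5 mg/kg. Hind-limb weight distribution measured by incapacitance tester 30 min post dose. n = 5/group, Dunnett's test versus vehicle.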

A word on the IC50: it is the concentration that inhibits the measured activity by half. For `Cc1ccc(N2CCCC(CO)C2)nc1C(=O)Nc1c(C)ccc(C(=O)O)c1C` (centres undefined), the values for the IC50 in test [1] and in test [2] were 2.89 µM and 0.0142 µM, respectively.

Take `O=C(O)Cc1ccccc1Nc1c(Cl)cccc1Cl`: the outcome in the test with Rattus norvegicus [3] and in the test on Rattus norvegicus [4] was Active.

Values taken from ChEMBL document CHEMBL3792364, “Identification and biological activity of 6-alkyl-substituted 3-methyl-pyridine-2-carbonyl amino dimethyl-benzoic acid EP4 antagonists” (Bioorg Med Chem Lett, 2016).
